# Screens from PubChem BioAssay.
# Only a selection was taken, and hits are over-represented in it overall.
# T cruzi repl = blocks replication of Trypanosoma cruzi; T. cruzi beta-gal in NIH3T3, luminescence, 90 h; inhibition, % (no concentration beside the values); actives 1.4% (n = 300,000); AID 1885;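 active = mean inhibition across valid replicates above about 55%, limit read from the data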;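 also: signal also drops with host cell toxicity which is not excluded here; 0% = plate median of DMSO wells and 100% = zero luminescence signal; higher percent means less beta-gal luminescence so fewer parasites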
#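 compound dosing = single 50 nL compound addition per well in DMSO | material = NIH/3T3 host cells with β-galactosidase reporter T. cruzi | input = 5,000 host fibroblasts per well | timing = ≥90 h infection period, 3 h prior cell attachment | read-out basis = percent inhibition of parasite-derived β-gal signal | detection = GalScreen β-gal luminescence, detergent lysis, 60 min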
# CHOP inhibitor = inhibitors of CHOP induction in ER stress response | AID 2732 | actives 3.8% (n = 220,000) | CHO-K1 CHOP-promoter luciferase, tunicamycin-induced, 15-18 h | inhibition, % at 10 µM;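 active = compounds that reduced the stress-induced luciferase reporter signal by more than about 70% of percent inhibition, limit read from the data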;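 also: 0% = tunicamycin plus vehicle and 100% = wells without tunicamycin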
# UPR XBP1 act = adaptive UPR (XBP1) activation; activation, % at 20 µM; actives 0.33% (n = 330,000); CHO-XBP1 luciferase reporter, IRE1-XBP1 UPR activation, luminescence; percent of tunicamycin response, DMSO as zero;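 active = versus positive control, 20 µM dose yields 30% or more activation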;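 also: 100% = tunicamycin at 10 µg/mL and 0% = DMSO only wells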
#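 incubation = overnight seeding at 37 °C, 6 h compound treatment at 37 °C | assay system = CHO-XBP1 cells stably carrying IRE1-XBP1-driven luciferase reporter | input = 1000 cells per well | detection = luciferase luminescence | dosing = single point, 20 µM final compound, 1% DMSO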
# CHOP UPR activ = activators of apoptotic arm of unfolded protein response (CHOP). CHO-CHOP luciferase reporter, UPR activation, luminescence; percent of tunicamycin response over DMSO baseline. activation, % at 10 µM. actives 0.34% (n = 330,000);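 active = at 10 µM dose, activation of 40% or more, normalized to positive control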;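 also: 100% = tunicamycin at 10 µg/mL and 0% = DMSO alone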
#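 Evaluation: % reporter activation, DMSO baseline versus tunicamycin full activation; System: CHO-CHOP luciferase reporter cell line; Input: 500 cells/well; Incubation: 6 h compound treatment, 37 °C; Measured by: Steady-Glo luciferase luminescence; Dosing: one dose, 10 µM in 0.5% DMSO; Buffer or medium: F12 medium, 10% FBS; Benchmarks: positive tunicamycin 10 µg/mL, negative DMSO alone.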
# Dynein transport = dynein cargo transport inhibition; z-score, hits read low; 3617.4 mouse cells, GR-EGFP nuclear translocation imaging; test concentration mostly 20 µM; stimulated with dexamethasone, 1 µM; hits give low values; actives 0.47% (n = 220,000);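 active = plate z-score of nuclear minus cytoplasmic receptor signal below a set negative limit, without overly bright fluorescence or cell loss, cut at about -3.5 in these data, passing the limit was not always enough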;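 also: z-score of nuclear minus cytoplasmic ring GR-EGFP intensity difference per well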
#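 Buffer or medium: tetracycline-free induction medium containing charcoal-stripped FBS / Reagent: dexamethasone agonist, 1.0 µM final, for 30 min / Technique: automated 10x imaging of fixed Hoechst-stained cells / Times: induction 48 h, compound 1 h, agonist 30 min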
# Lmaj promast = Leishmania major promastigote growth inhibition | Leishmania major promastigotes, resazurin fluorescence viability | inhibition, % at 10 µM | actives 9% (n = 200,000) | AID 1063; in the data active = inhibition above about 50%;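 also: promastigotes grown with compound for 44 hours at 28 °C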
# Starred values were filed as active, the others as inactive; . = no result given.
SMILES,T cruzi repl,CHOP inhibitor,UPR XBP1 act,CHOP UPR activ,Dynein transport,Lmaj promast
O=[N+]([O-])c1ccc(Nc2ccc(F)cc2)nc1,-3,43,.,.,1.2,1
Cc1ccc(N(C)C(=O)N2CCN(S(=O)(=O)c3c(C)cc(C)cc3C)CC2)cc1,17,65,-1,-2,0.52,98*
COc1cccc(Oc2ccc(C(F)(F)F)cc2N)c1,5,54,2,2,0.02,-3
CCOC(=O)C1(Cc2ccc(Cl)cc2)CCN(CCCn2cccn2)CC1,.,16,2,1,-0.46,85*
C[C@H](CO)N1C[C@H](C)[C@@H](CN(C)C(=O)Nc2ccc3c(c2)OCO3)Oc2c(NS(=O)(=O)c3ccc(F)cc3)cccc2C1=O,.,.,-2,1,.,.
CCN(CC)S(=O)(=O)c1cccc(NC(=O)c2ccc(SC)cc2OC)c1,20,12,1,0,-0.23,62*
c1ccc(NCc2nc3ccccc3n2CCOc2ccccc2)cc1,30,18,3,0,-0.23,13
O=C(c1ccc(Cl)cc1)c1ccc(CN2C(=O)c3ccccc3C2=O)o1,-5,17,1,0,3.3,-4
Cc1cc(S(=O)(=O)c2ccc([N+](=O)[O-])cn2)ccc1Br,15,.,-10,-10,.,.
COc1ccc(C2/C(=C(/O)c3ccc(F)cc3)C(=O)C(=O)N2CCCN2CCOCC2)cc1OC (stereo not drawn),-15,.,2,1,.,.
Cc1ccc(C(C[N+](=O)[O-])c2c(C)[nH]n(-c3ccccc3)c2=O)cc1 (stereo not drawn),-7,13,4,11,-3.2,97*
CC(=O)Nc1cccc(-c2cnc(N)c(C(=O)c3cccnc3)n2)c1,.,.,-4,1,.,.
CCc1ccc(NC(=O)CSc2nc3ccccc3c(=O)n2CCCN2CCC(C)CC2)cc1,25,-7,2,0,-0.59,77*
CCCN1CCN(C(=O)C(C)n2nc(C)c3sc4ccccc4c3c2=O)CC1 (stereo not drawn),2,.,-6,0,.,.
CC(CNCC1CCCO1)COc1cccc2ccccc12 (stereo not drawn),18,14,-4,-2,0.067,80*
CCc1ccccc1NC(=O)CSc1nc2n[nH]c(C)c2c(=N)n1-c1ccc(OC)cc1,.,21,.,.,1.1,14
CCN1CCN(c2nc(-c3ccccn3)nc3ccccc23)CC1,35,-21,-2,-1,-0.31,17
O=c1[nH]c(Cc2ccccc2)nc2scc(-c3ccccc3)c12,6,80*,0,-2,0.64,-2
O=C(CN1C2CCCC1CC(NC(=O)C1CCCCC1)C2)Nc1ccccc1 (stereo not drawn),20,.,4,0,.,.
O=S(=O)(c1ccc(NC(=S)Nc2ccccc2)cc1)N1CCOCC1,-31,13,-4,1,-0.62,1
COc1ccc(N(CC(=O)NCCC2=CCCCC2)S(=O)(=O)c2ccc(C)cc2)cc1,62*,34,-3,0,-0.061,2
Cc1ccc2nc(NC(=O)c3ccc(OCC4CCCO4)cc3)sc2c1 (stereo not drawn),9,24,5,5,0.14,3
S=C(NCc1ccco1)NCC1CCCO1 (stereo not drawn),-12,5,-3,1,-1.4,-3
Cc1ccc(NS(=O)(=O)c2ccc3c(c2)C(=O)c2ccccc2C3=O)c(C)c1,.,80*,.,.,0.038,-3
Cc1ccc(N=c2c([N+](=O)[O-])nn(-c3ccc4c(c3)OCCO4)n2O)c(Cl)c1,75*,66,-6,-9,1.1,18
SMILES,T cruzi repl,CHOP inhibitor,UPR XBP1 act,CHOP UPR activ,Dynein transport,Lmaj promast
CCOn1c(-n2nc(C)cc2C)nc2ccccc2c1=O,-33,12,-1,0,0.77,-5
CC(C)c1nc2cc(C(=O)N3CCNC(=O)C3c3cccc(F)c3)ccc2o1 (stereo not drawn),-6,.,-6,1,.,.
Cc1ccc(-c2nnc(CN3CCCCC3C)o2)cc1 (stereo not drawn),-4,.,-3,-1,.,.
C=CCn1c(O)c(N=NC(=S)Nc2ccc(OC)c(Cl)c2)c2ccccc21,57*,-34,-1,4,-0.39,97*
Cc1ccc(Cl)cc1N1CCN(C(=O)Cn2ccc3ccccc3c2=O)CC1,17,66,1,0,-0.43,-3
O=C(c1ccco1)N1CCN(Cc2ccc(F)cc2)CC1,3,.,-2,-1,.,.
CCN(CC)S(=O)(=O)c1ccc(N2CCOCC2)c(NC(=O)Cc2ccccc2F)c1,12,16,-1,-1,0.23,71*
NS(=O)(=O)c1ccc(CNC(=O)/C=C/c2cccc([N+](=O)[O-])c2)cc1,-15,4,-2,2,0.24,.
COc1ccc(-c2cc(C(F)(F)F)n3ncc(C(=O)N4CCCCC4c4cccnc4)c3n2)cc1 (stereo not drawn),49,42,4,3,-0.39,98*
CCN1/C(=C/c2ccc3cc(C)ccc3[n+]2CC)Sc2ccccc21,53,108*,-5,-7,-5.1*,100*
CC(=O)c1ccc(NC(=O)N2CCN(c3cccc(Cl)c3)CC2)cc1,0,22,0,1,0.13,59*
CCN(CC)S(=O)(=O)c1ccc(-c2nnc(SCC(=O)Nc3ccc4c(c3)OCO4)o2)cc1,-1,42,-3,0,-0.14,-2
C1CCC(n2nnnc2CN2CCN(C3CCCC3)CC2)CC1,0,3,-2,4,2.8,90*
Cn1c(SCC(=O)Nc2ccc3c(c2)oc2ccccc23)nnc1-c1ccccc1,-4,88*,-2,0,-0.96,14
O=C(OCC(=O)c1ccc[nH]1)c1ccc(C(F)(F)F)cc1,.,.,1,1,.,.
Cc1cc2c(cc1S(=O)(=O)Nc1ccc(OC(F)(F)F)cc1)OCC(=O)N2,-4,.,-5,0,.,.
Fc1ccc(-c2cc(C(F)(F)F)nc(NCC3CCCO3)n2)cc1 (stereo not drawn),23,84*,-1,1,2.5,14
Cc1cc(C(=O)N/N=C2\CC(=O)c3ccccc32)c(C)n1-c1ccccc1,11,-3,-3,1,0.76,98*
CCCCN=C1NN=C(c2ccc3c(c2)OCCO3)CS1,17,-2,-7,2,-0.27,-2
O=C(Cc1ccccc1)N1CCN=C1SCc1ccc([N+](=O)[O-])cc1,7,42,-3,1,-1.4,93*
O=C(N/C=N/O)C1=NOC(CNc2ncc(C(F)(F)F)cc2Cl)C1 (stereo not drawn),3,16,3,0,0.39,99*
